# According to paper PMC5749250 (Cell chemical biology, 2017):
# What was measured:
# [1] = target: USP7 catalytic domain (amino acids 208–560) (Homo sapiens, UniProt Q93009); test: Ub-AMC assay, USP7 catalytic domain; format: biochemical; settings: for inhibition of USP7: catalytic domain, Ub-AMC, concentrations up to 100 μM
# Outline: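 Human USP7 catalytic domain (residues 208–560) was expressed in E. coli BL21(DE3), purified on Ni-NTA, thrombin-treated, gel-filtered and used at 250 nM. 2 uM Ub-AMC was then added. Fluorescence (ex 345/em 445 nm) was read every minute for 30 min. IC50 came from initial rates plotted against concentration.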
# [2] = Solubility in aqueous buffer; format: physicochemical
# USP10 = settings: ref Altun et al., 2011; Ritorto et al., 2014; cited from earlier work
# USP7 = settings: read-out: IC50, USP7; ref Altun et al., 2011; Ritorto et al., 2014; cited from earlier work
# USP47 = settings: ref Altun et al., 2011; Ritorto et al., 2014; cited from earlier work
# full-length USP7Q351S = full-length USP7Q351S (Homo sapiens, UniProt Q93009, Q351S); test: Ub-AMC assay, full-length USP7Q351S; format: biochemical; settings: dose-response, amino acids 1–1102
# Outline: (§1)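 Full-length USP7 (1–1102), wild type or Q351 mutant, was expressed in E. coli BL21(DE3), purified by Ni-NTA and Superdex 200 and used at 50 nM. 2 uM Ub-AMC was added and fluorescence (345/445 nm) read each minute over 30 min. Initial rates against concentration gave IC50.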
# [3] = target: full-length USP7 (amino acids 1–1102) (Homo sapiens, UniProt Q93009); test: Ub-AMC assay, full-length USP7; format: biochemical; settings: XL188 vs 1
# Outline: as §1
# MCF7 cells = test: HDM2, p53 and p21 protein levels in MCF7 cells; format: cell-based; settings: 16 hours
# Outline: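 MCF7 cells grown in RPMI with 10% heat-inactivated FBS and penicillin/streptomycin at 37 °C, 5% CO2. Treated with test compound or DMSO for 16 h. Where used, cycloheximide (50 ug/ml) was added at 14 h. Cells were washed in PBS and lysed in modified RIPA buffer with phosphatase and protease inhibitors. Protein was quantified by BCA, then immunoblotted for mdm2, p53, p21, GAPDH and USP7.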
# [4] = Mouse liver microsome stability; format: in vitro ADME; settings: liver microsomes
# MM.1S cells = test: HDM2, p53 and p21 protein levels in MM.1S cells; format: cell-based; settings: 6 hours
# Outline: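 MM.1S cells were cultured in RPMI with 10% heat-inactivated FBS and penicillin/streptomycin (37 °C, 5% CO2). They were exposed to test compound or DMSO for 6 h, with or without 50 ug/ml cycloheximide added at 4 h. After a PBS wash, cells were lysed in modified RIPA containing phosphatase and protease inhibitors. Lysates were BCA-normalised and immunoblotted for mdm2, p53, p21, GAPDH and USP7.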
# native USP7 = native USP7 (Homo sapiens, UniProt Q93009); test: Competitive activity based protein profiling with HA-Ub-Vs in HEK293T lysates; format: binding
# panel of purified DUBs = test: Selectivity profiling; format: biochemical
# Sequence of USP7 catalytic domain (amino acids 208–560) (Q93009 208-560): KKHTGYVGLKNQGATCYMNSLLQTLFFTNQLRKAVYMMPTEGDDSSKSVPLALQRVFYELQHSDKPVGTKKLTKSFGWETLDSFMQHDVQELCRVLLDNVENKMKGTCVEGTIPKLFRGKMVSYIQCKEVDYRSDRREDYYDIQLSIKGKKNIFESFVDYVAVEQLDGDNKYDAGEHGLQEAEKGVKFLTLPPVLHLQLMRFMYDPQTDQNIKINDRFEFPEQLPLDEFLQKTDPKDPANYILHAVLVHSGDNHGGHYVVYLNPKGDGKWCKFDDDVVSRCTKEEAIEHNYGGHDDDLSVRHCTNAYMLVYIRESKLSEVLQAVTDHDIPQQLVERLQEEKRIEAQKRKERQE
# Sequence of full-length USP7 (amino acids 1–1102) (Q93009 whole entry, the tested form may be a part): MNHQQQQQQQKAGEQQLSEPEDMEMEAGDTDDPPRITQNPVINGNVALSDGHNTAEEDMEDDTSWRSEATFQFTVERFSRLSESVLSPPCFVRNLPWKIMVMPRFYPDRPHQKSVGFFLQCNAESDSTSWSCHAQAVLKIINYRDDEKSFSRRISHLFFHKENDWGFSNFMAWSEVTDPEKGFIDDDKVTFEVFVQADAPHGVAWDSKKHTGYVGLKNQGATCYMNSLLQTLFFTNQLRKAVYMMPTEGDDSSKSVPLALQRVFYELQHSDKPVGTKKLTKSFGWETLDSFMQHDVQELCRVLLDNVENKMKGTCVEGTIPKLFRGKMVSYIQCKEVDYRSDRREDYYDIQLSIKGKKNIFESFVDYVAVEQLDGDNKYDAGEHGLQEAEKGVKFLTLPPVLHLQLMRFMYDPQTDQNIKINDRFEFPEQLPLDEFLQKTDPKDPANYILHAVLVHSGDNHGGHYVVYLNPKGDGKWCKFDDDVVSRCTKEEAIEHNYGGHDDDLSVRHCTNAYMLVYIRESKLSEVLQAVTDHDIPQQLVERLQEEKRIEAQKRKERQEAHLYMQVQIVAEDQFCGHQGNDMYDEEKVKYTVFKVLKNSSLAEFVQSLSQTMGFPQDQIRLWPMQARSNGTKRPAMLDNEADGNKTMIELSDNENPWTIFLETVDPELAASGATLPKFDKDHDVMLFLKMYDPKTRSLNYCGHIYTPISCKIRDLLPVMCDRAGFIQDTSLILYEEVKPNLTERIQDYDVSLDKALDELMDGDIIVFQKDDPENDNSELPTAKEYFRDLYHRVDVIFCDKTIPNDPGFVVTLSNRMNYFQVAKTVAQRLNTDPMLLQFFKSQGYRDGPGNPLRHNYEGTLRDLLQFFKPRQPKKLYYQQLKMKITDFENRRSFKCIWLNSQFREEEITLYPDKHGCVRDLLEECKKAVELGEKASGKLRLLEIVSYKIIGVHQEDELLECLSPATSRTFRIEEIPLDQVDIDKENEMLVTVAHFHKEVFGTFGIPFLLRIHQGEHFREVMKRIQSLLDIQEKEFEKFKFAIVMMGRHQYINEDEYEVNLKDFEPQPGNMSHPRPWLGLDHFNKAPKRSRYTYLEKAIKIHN
# Sequence of native USP7 (Q93009 whole entry): as the sequence (Q93009 whole entry, the tested form may be a part) above
# Sequence of full-length USP7Q351S (Q93009 whole entry Q351S, the tested form may be a part): as the sequence (Q93009 whole entry, the tested form may be a part) above, with Q351S counted along it
smiles,measurement,setting,value
"O=C(CCc1ccccc1)N1CCC(Cn2cnc3cc(Cl)ccc3c2=O)CC1 [Compound 2, 7-chloro-3-((1-(3-phenylpropanoyl)piperidin-4-yl)methyl)quinazolin-4(3H)-one]",inhibition of USP7,[1],little inhibition
"N#CC1(Cn2cnc3cc(Cl)ccc3c2=O)CCN(C(=O)CCc2ccccc2)CC1 [Compound 3, 4-((7-chloro-4-oxoquinazolin-3(4H)-yl)methyl)-1-(3-phenylpropanoyl)piperidine-4-carbonitrile]",inhibition of USP7,[1],little inhibition
"O=c1c2ccc(Cl)cc2ncn1CC1(O)CCN(CCCc2ccccc2)CC1 [Compound 4, 7-chloro-3-((4-hydroxy-1-(3-phenylpropyl)piperidin-4-yl)methyl)quinazolin-4(3H)-one]",inhibition of USP7,[1],abrogated USP7 activity
"O=C(CCc1ccccc1)N1CCC(O)(Cn2cnc3cc(Cl)ccc3c2=O)C1 (stereo not drawn) [Compound 5, 7-chloro-3-((3-hydroxy-1-(3-phenylpropanoyl)pyrrolidin-3-yl)methyl)quinazolin-4(3H)-one]",inhibition of USP7,[1],abrogated USP7 activity
"CC(=O)N1CCC(O)(Cn2cnc3cc(Cl)ccc3c2=O)CC1 [Compound 6, 3-((1-acetyl-4-hydroxypiperidin-4-yl)methyl)-7-chloroquinazolin-4(3H)-one]",IC50,[1],> 100 µM
"O=C(Cc1ccccc1)N1CCC(O)(Cn2cnc3cc(Cl)ccc3c2=O)CC1 [Compound 7, 7-chloro-3-((4-hydroxy-1-(2-phenylacetyl)piperidin-4-yl)methyl)quinazolin-4(3H)-one]",IC50,[1],> 100 µM
"CC(CC(=O)N1CCC(O)(Cn2cnc3cc(Cl)ccc3c2=O)CC1)c1ccccc1 (stereo not drawn) [Compound 8, 7-chloro-3-((4-hydroxy-1-(3-phenylbutanoyl)piperidin-4-yl)methyl)quinazolin-4(3H)-one]",fold improvement of biochemical potency,[1]; relative to 1,approximately 10 fold
"C[C@H](CC(=O)N1CCC(O)(Cn2cnc3cc(Cl)ccc3c2=O)CC1)c1ccccc1 [Compound 9, (R)-7-chloro-3-((4-hydroxy-1-(3-phenylbutanoyl)piperidin-4-yl)methyl)quinazolin-4(3H)-one]",solubility in aqueous buffer,[2],poor
same,fold more potent than the (S)-stereoisomer (10),[1]; (R)- vs (S)-stereoisomer,approximately 100 fold
CC(=O)c1cc([N+](=O)[O-])c(Sc2ccc(F)cc2F)s1 [Compound P22077],inhibition of USP10 compared with USP7,USP10,equipotent
same,inhibition of USP47 compared with USP7,USP47,equipotent
"C[C@H](CC(=O)N1CCC(O)(Cn2cnc3cc(NC(=O)CCN4CCN(C)CC4)ccc3c2=O)CC1)c1ccccc1 [XL188, (R)-N-(3-((4-hydroxy-1-(3-phenylbutanoyl)piperidin-4-yl)methyl)-4-oxo-3,4-dihydroquinazolin-7-yl)-3-(4-methylpiperazin-1-yl)propanamide]",inhibition of full-length USP7Q351S,full-length USP7Q351S,resistant
same,fold improvement in biochemical inhibition of USP7 compared to 1,[3],100 fold
same,levels of p53 and p21,MCF7 cells,increased
same,HDM2 level,MCF7 cells; cycloheximide for the last 2 hours,Degradation of HDM2
same,half-life,[4],31 min
same,IC50,[1],0.193 µM
same,HDM2 level,MM.1S cells,loss of HDM2
same,levels of p21 and p53,MM.1S cells,increase
same,IC50,native USP7,~0.9 µM
same,"inhibition of DUBs other than USP7, panel of 41 purified DUBs","panel of purified DUBs; 10 μM compound, Ub-Rho as substrate",little to no inhibition
"C[C@@H](CC(=O)N1CCC(O)(Cn2cnc3cc(NC(=O)CCN4CCN(C)CC4)ccc3c2=O)CC1)c1ccccc1 [XL203C, (S)-N-(3-((4-hydroxy-1-(3-phenylbutanoyl)piperidin-4-yl)methyl)-4-oxo-3,4-dihydroquinazolin-7-yl)-3-(4-methylpiperazin-1-yl)propanamide]",levels of p53 and p21,MCF7 cells,no observable change
same,inhibition of other DUBs,"panel of purified DUBs; Figure S1G, Table S1, concentration not given",no significant inhibition
